# Source: PubChem BioAssay
# An excerpt weighted towards active compounds, which were near 1.4% of everything screened.
# NR2E3 ag-1 = human photoreceptor-specific nuclear receptor agonism | Q9Y5X4 | CHO-S Gal4-NCOR/VP16-NR2E3 two-hybrid, luciferase | inhibition of corepressor binding, % at 3.98 µM | 360,000 compounds, 0.35% hits;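 active means inhibition above the mean of all tested compounds plus 3 SD, cut at about 70% in these data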;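 further: 0% = DMSO with NR2E3 transfected cells and 100% = cells lacking NR2E3 construct; higher means lower luciferase signal from less NR2E3 corepressor binding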
# NR2E3 ag-2 = NR2E3 (human) agonism. AID 2300. inhibition of corepressor binding, % at 4.78 µM. GST-NR2E3/biotin-RetCOR TR-FRET, 1536-well. 320,000 compounds, 0.12% hits. Q9Y5X4;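 active means percent inhibition above the cutoff of mean plus 3 SD of all tested compounds, set per screening campaign, cut at about 20% in these data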;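 further: 0% = DMSO wells and 100% = biotin wells as full block of FRET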
#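 Material: NR2E3–RetCOR corepressor complex | Quantity: 1.35 nM GST-tagged NR2E3 final | Schedule: 5 h at 4 °C | Replication: Singlicate compound wells | Reagent: RetCOR corepressor, biotinylated, 7 nM | Controls: Biotin wells as high control, 0.6% DMSO wells as low control | Signal: TR-FRET, Eu(K)-anti-GST donor, streptavidin-D2 acceptor, ex 340, em 617/671 nm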
# NR1D1 modulator = modulates human Rev-erb alpha binding to DNA | P20393 | Rev-erbα–FITC-DNA binding, fluorescence polarization, 90 min | activity, % at 10 µM | 370,000 compounds, 0.79% hits | AID 1259318;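 active means activity above about 14%, limit read from the data; passing the limit was not always enough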;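 further: 0% = DMSO wells with 35 nM protein and 100% = DMSO wells with 750 nM protein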
# Target sequence (P20393 whole entry, looked up): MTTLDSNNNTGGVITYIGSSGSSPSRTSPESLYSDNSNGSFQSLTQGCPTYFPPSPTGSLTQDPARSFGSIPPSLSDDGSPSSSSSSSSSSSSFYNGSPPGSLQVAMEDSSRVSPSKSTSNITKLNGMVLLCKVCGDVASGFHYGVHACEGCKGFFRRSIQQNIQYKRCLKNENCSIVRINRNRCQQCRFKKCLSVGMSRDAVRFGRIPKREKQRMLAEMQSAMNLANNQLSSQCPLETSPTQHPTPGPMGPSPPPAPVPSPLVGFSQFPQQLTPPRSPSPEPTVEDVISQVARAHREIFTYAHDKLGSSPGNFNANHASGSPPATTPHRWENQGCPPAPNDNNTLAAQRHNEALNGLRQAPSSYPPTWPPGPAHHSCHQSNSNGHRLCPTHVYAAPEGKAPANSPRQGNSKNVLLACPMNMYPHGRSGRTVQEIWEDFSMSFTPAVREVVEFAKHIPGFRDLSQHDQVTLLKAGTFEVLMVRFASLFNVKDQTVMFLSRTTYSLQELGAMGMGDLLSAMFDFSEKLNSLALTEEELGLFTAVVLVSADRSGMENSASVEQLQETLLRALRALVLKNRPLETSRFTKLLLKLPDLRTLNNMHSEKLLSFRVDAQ
# PG9 Ab binder = PG9 antibody binding by small molecule | AID 624416 | TR-FRET gp120-PG9 antibody binding | inhibition, % at 6.7 µM | 360,000 compounds, 0.43% hits; in the data active means inhibition above about 8.5%
# NR2E3 ag conf = NR2E3 agonism confirmed in two-hybrid assay; AID 624378; inhibition, % at 3.98 µM; shares compounds with NR2E3 ag-1; 2,300 compounds, 51% hits; CHO-S mammalian two-hybrid NR2E3-NCOR, luciferase luminescence;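 active means average inhibition above a cutoff equal to the mean inhibition of all tested compounds plus one SD, cut at about 70% in these data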;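 further: 0% = DMSO in NR2E3 cells and 100% = DMSO in cells lacking NR2E3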
# VP16 counter = reduces GAL4-VP16 reporter signal in NR2E3 counterscreen; inhibition, % at 3.98 µM; shares compounds with NR2E3 ag-1; 2,300 compounds, 29% hits; CHO-S GAL4-VP16 luciferase reporter, luminescence;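 active means mean inhibition above a cutoff equal to the average over all tested compounds plus one standard deviation, cut at about 70% in these data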;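 further: luciferase from a UAS reporter driven by GAL4-VP16 transactivation; 0% = DMSO with VP16-transfected cells and 100% = DMSO with cells lacking VP16; higher means less reporter light so more repression of VP16 activity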
# * hit, by the source's call; · = no result given.
SMILES,NR2E3 ag-1,NR2E3 ag-2,NR1D1 modulator,PG9 Ab binder,NR2E3 ag conf,VP16 counter
CC1(NC(=O)C2CCN(C(=O)Nc3ccccc3)CC2)CCS(=O)(=O)C1 (centres undefined),10.5,2.6,1.7,1.0,·,·
CCC(Cc1ccccc1)NS(=O)(=O)c1ccc2c(c1)NC(=O)C(C)S2 (centres undefined),49.2,3.9,-2.6,1.1,62.0,50.2
Cc1sc(NC(=O)CN2CCOCC2)nc1-c1ccc2c(c1)CCN2S(=O)(=O)c1ccccc1,55.7,3.2,-3.0,1.3,85.1*,71.1*
CC1(C(=O)NS(=O)(=O)c2ccc3ccccc3c2)CCN1C(=O)Cc1ccc(-c2ccccc2)cc1 (centres undefined),47.6,·,-3.2,-1.5,11.4,6.2
O=c1cc(-c2ccccc2)nc2c(-c3ccccc3)c(C(F)(F)F)[nH]n12,58.4,-0.5,-8.2,2.4,100.3*,76.5*
COc1ccc(-c2ccc(-c3cc(=O)oc4cc(OC)c(OC)c(OC)c34)cc2)cc1F,-8.6,·,-0.4,-3.3,·,·
CCc1cccc(NS(=O)(=O)c2ccc3c(c2)NC(=O)C(C)S3)c1 (centres undefined),48.4,2.4,-0.4,-2.0,65.7,56.6
Cc1ccccc1NC(=O)c1ccccc1NC(=O)Cc1cccc2ccccc12,-11.6,-1.1,-4.7,-1.3,·,·
c1ccc(-c2nc(C3CCCCC3)no2)cc1,-12.4,1.6,0.4,-0.5,·,·
O=C(Cc1ccc([N+](=O)[O-])cc1)NC(C(=O)O)C(O)c1cccc([N+](=O)[O-])c1 (centres undefined),-24.0,4.8,-3.9,-0.9,·,·
CC(c1nc2ccccc2[nH]1)n1c(=O)c(-c2cccnc2)nc2ccccc21 (centres undefined),·,·,1.9,0.9,·,·
CC(=O)c1c(C)[nH]c(C(=O)OCC(=O)c2ccc(Br)cc2)c1C,56.8,·,2.0,-0.8,86.1*,56.4
COC(=O)CSc1nnc(-c2ccccc2OC)o1,-5.1,2.9,-3.4,-1.4,·,·
C=C1C(=O)C23C(O)C1CCC2C12CCCC(C)(COC(C)=O)C1C(O)C3(O)OC2 (centres undefined),91.2*,·,6.9,1.3,-5.8,-33.9
Cc1ccc(N(C(=O)CCC(=O)Nc2cc(C)on2)C(C(=O)NC2CCCC2)c2ccccc2)cc1 (centres undefined),-13.2,3.7,-5.2,0.1,·,·
CC(NS(=O)(=O)c1ccc(Cl)cc1)C(=O)OCC(=O)c1ccc[nH]1 (centres undefined),-10.2,-5.2,-1.8,-2.0,·,·
COc1ccc(C(=O)N2CCN(C)C(=O)[C@@H]2C)cc1OC1CCN(C(C)=O)CC1,-30.4,3.3,-4.9,-1.6,·,·
COc1ccc2oc(C(=O)NCCc3ccccc3)c(C)c2c1,-80.2,0.1,0.3,0.7,·,·
O=C1NC[C@H](c2ccccc2)OC(=O)[C@@H](Cc2ccc(F)cc2)C/C=C\C[C@H]1CC(=O)N(CCO)Cc1ccccc1,52.3,·,3.9,-3.0,31.3,28.2
CCCNC(=O)c1ccc2snnc2c1,1.8,0.6,-1.5,1.0,·,·
COc1cc(NC(=O)C2CCCN(S(=O)(=O)c3cc(OC)ccc3OC)C2)cc(OC)c1 (centres undefined),·,·,3.7,·,·,·
CC(=O)N1CCCc2ccc(NS(=O)(=O)c3ccc(C)c(C)c3)cc21,66.5,-1.1,-0.5,-2.8,59.8,48.4
COc1ccc(-c2coc3c(C(=O)NCC4CCOCC4)cccc23)c(C)c1,70.9*,·,5.1,0.0,59.9,50.9
CCCCCCCCN1C(=O)[C@H](CC(=O)NCCCN2CCCC2=O)C[C@@]2(C(=O)OCC)CCCC=C12,5.7,·,-0.6,-0.6,·,·
O=C(NCc1ccccc1)c1cc(-c2ccncc2)nc2ccc(S(=O)(=O)N3CCOCC3)cc12,1.8,3.9,-15.3,-0.6,·,·
SMILES,NR2E3 ag-1,NR2E3 ag-2,NR1D1 modulator,PG9 Ab binder,NR2E3 ag conf,VP16 counter
COc1ccccc1C(=O)COC(=O)c1ccc(-n2cnnn2)cc1,-45.3,1.1,-2.8,0.4,·,·
Cc1ccc(C2/C(=C(/O)c3cnn(-c4ccccc4)c3C)C(=O)C(=O)N2CCN2CCOCC2)o1 (centres undefined),-93.0,-1.5,-5.8,-0.6,·,·
N#Cc1c(-c2cccs2)cc(-c2ccccn2)nc1N,62.2,1.8,1.1,0.7,27.3,-14.7
CCC(=O)N1CCCc2cc(S(=O)(=O)N3CCN(c4ncccn4)CC3)ccc21,-6.6,-0.3,1.7,-0.4,·,·
COc1ccc(CCNC(=O)Cc2ccc(OCc3ccccc3)c(OC)c2[N+](=O)[O-])cc1OCc1ccccc1,101.4*,2.1,-4.1,-1.4,88.0*,73.0*
CC(=O)O[C@@]12CO[C@@H]1C[C@H](O)[C@@]1(C)C(=O)[C@H](O)C3=C(C)[C@@H](OC(=O)[C@H](O)[C@@H](NC(=O)OC(C)(C)C)c4ccccc4)C[C@](O)([C@@H](OC(=O)c4ccccc4)[C@H]21)C3(C)C,·,0.3,·,·,·,·
Cc1cccc(C(=O)NCC(C)NC(=O)c2cccc(C)c2)c1 (centres undefined),-15.8,2.7,3.4,-3.0,·,·
O=C(Nc1cccc(C(F)(F)F)c1)C1CCN(S(=O)(=O)c2ccc(N3CCCC3=O)cc2)CC1,84.7*,4.7,-3.8,-1.5,90.3*,67.6
CC(C)N(C)c1ncnc2c1ncn2[C@H]1CN(Cc2ccc(-c3ccccc3)cc2)C[C@@H](CO)O1,55.3,·,-1.0,0.6,31.2,26.2
COc1ccc(CNC(=O)c2sc(=O)n(Cc3ccc(C)cc3)c2C)cc1OC,22.9,·,-7.8,-1.0,·,·
COc1ccc(CCNC(=O)CN2C(=O)c3ccccc3C2=O)cc1,-5.4,-0.2,-1.0,-3.2,·,·
CC(=O)c1c(C)[nH]c(C(=O)OCC(=O)Nc2ccc(Cl)cc2[N+](=O)[O-])c1C,86.4*,-0.9,-5.1,-1.4,96.4*,89.4*
CN(c1ccccc1)c1ccc(/C=C(/CCC(=O)O)c2nc3ccccc3s2)cc1[N+](=O)[O-],67.4,·,-4.5,0.7,26.2,43.8
Cc1ccc(CNS(=O)(=O)c2ccc3c(c2)NC(=O)C(C)S3)cc1 (centres undefined),52.6,1.0,-0.8,0.7,45.6,45.5
CC1(C(=O)Nc2cccc(C#N)c2)CCN1C(=O)CCc1ccccc1 (centres undefined),34.3,·,6.5,-1.2,·,·
CCc1cccc(NC(=O)C2CCN(S(=O)(=O)c3ccc4[nH]c(=O)ccc4c3)CC2)c1,6.4,1.2,5.3,3.7,·,·
COC(=O)c1c(C)oc2ccc(N(C(=O)c3ccncc3)S(=O)(=O)c3ccc(C)cc3C)cc12,91.1*,-1.9,-2.1,-0.1,93.5*,62.4
O=C(CCc1ccccn1)N1CCCC(CNS(=O)(=O)c2cccs2)C1 (centres undefined),-17.8,-1.2,-0.7,-2.6,·,·
N#Cc1c(-c2cccs2)cc(-c2cccnc2)nc1N,-0.8,0.9,-2.3,1.8,·,·
CC(C)c1ccc(CC(=O)N2CCC2(C)C(=O)Nc2ccc3c(c2)OCO3)cc1 (centres undefined),7.5,·,-1.5,-1.3,·,·
N#C/C(=C/c1ccc(-c2ccc(S(N)(=O)=O)cc2)o1)c1nc2ccccc2s1,-1.8,-0.1,2.7,-2.3,·,·
CC1(C)CC(=O)C2=C(C1)c1c(ccc3ccccc13)NC2c1cc([N+](=O)[O-])cc([N+](=O)[O-])c1O (centres undefined),57.4,0.0,1.5,-1.7,98.4*,60.6
COc1ccc(CNC(=O)C2CCN(S(=O)(=O)N3CCCC3)CC2)cc1,-6.9,1.9,-3.2,1.5,·,·
CCOC(=O)c1c(NC(=O)/C=C/C(=O)O)sc(C)c1-c1ccc(C(C)(C)C)cc1,53.2,0.0,-1.4,1.2,50.9,7.6
